# Source: PubChem BioAssay (several laboratories)
# In the library only some 1.8% were active in any assay of this set; here they are far more common.
# LEDGF integ inh – blocks HIV-1 LEDGF/p75-dependent DNA integration; TR-FRET IN-LEDGF/p75 DNA integration, Eu/Cy5; 370,000 compounds, 0.64% hits; inhibition, % at 3.7 µM;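 active means inhibition above the screen-wide mean plus 3 SD, cut at about 13% in these data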;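 further: signal is the Cy5 over europium emission ratio at 671 and 618 nm; 0% = plate median of compound wells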
# TDP2 absorb – TDP2 (human) inhibition, absorbance primary screen; inhibition, % at 12.8 µM; 370,000 compounds, 0.34% hits; AID 720702; O95551; recombinant TDP2, T5PNP hydrolysis, p-nitrophenol absorbance 415 nm;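 active means inhibition above the mean of all tested compounds plus 3 SD, set per campaign, cut at about 25% in these data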;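 further: 0% = DMSO with enzyme and 100% = buffer with substrate but no TDP2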
#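 System: recombinant human TDP2 / Amount: 120 nM TDP2 per well / Also added: 5 mM T5PNP chromogenic substrate / Doses: 12.8 µM single point, 1% DMSO / Incubation: 2 h at 37 °C / Detection: p-Nitrophenol epi absorbance / Evaluation: % inhibition relative to enzyme-containing and enzyme-free wells / Repeats: singlicate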
# NSD2 HMT inh – inhibitors of human histone methyltransferase NSD2; O96028; NSD2 peptide methylation, AlphaScreen, 120 min; inhibition, % at 12.5 µM; 310,000 compounds, 0.54% hits; in the data active means inhibition above about 50%
# CASP6 VEID inh – inhibitors of human caspase-6. purified caspase-6, Z-VEID-R110 cleavage fluorescence. inhibition, % at 12.5 µM. 350,000 compounds, 0.53% hits;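 active means mean inhibition across replicates at least about 35%, with every replicate also reaching that limit, limit read from the data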;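 further: 0% = median of neutral control wells and 100% = no fluorescence left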
# UHRF1 MBD2 ctr – blocks human UHRF1 binding to methylated DNA. Q96T88. UHRF1 binding to methylated oligo, TR-FRET. inhibition, % at 4.4 µM. 370,000 compounds, 0.75% hits. AID 687016; in the data active means inhibition above about 21%;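 further: UHRF1 SRA domain binding a hemimethylated CpG hairpin DNA probe; 0% = median of test compound wells and 100% = reference inhibitor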
# MBD2 inh – blocks human MBD2 binding to methylated DNA | AID 686964 | Q9UBB5 | inhibition, % at 4.4 µM | 370,000 compounds, 0.31% hits | TR-FRET, MBD2 binding to methylated oligonucleotide; in the data active means inhibition above about 13%
# Target sequence (Q9UBB5 whole entry, looked up): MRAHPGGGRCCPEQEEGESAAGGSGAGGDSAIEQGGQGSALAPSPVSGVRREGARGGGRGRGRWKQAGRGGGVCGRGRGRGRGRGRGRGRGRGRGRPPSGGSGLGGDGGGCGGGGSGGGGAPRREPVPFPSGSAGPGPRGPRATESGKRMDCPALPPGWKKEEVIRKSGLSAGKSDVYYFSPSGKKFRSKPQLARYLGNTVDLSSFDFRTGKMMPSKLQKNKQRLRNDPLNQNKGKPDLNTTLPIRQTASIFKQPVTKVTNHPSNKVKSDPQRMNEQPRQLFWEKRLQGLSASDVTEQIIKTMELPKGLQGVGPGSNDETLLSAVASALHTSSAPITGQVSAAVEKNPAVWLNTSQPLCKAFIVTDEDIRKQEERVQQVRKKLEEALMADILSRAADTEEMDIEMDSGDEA
# IN multimer act – HIV-1 integrase multimerization activation, counter-screen. shares compounds with LEDGF integ inh. TR-FRET HIV-1 integrase multimerization, biochemical. activation, % at 7.7 µM. 2,000 compounds, 17% hits; in the data active means activation above about 8.9%
# TRFRET interf – TR-FRET optical interference, LEDGF/p75 integration counter-screen; shares compounds with LEDGF integ inh; TR-FRET optical interference counterscreen, HIV-1 IN multimerization; inhibition, % at 7.7 µM; 2,000 tested, under 10 active; AID 1053135;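 active means inhibition above the mean over all tested compounds plus 3 SD, which no compound reached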;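 further: 0% = integrase with antibodies and DMSO and 100% = antibodies without integrase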
# LEDGF integ conf – LEDGF/p75-dependent HIV-1 integration inhibition, confirmation. 2,000 compounds, 36% hits. inhibition, % at 3.7 µM. TR-FRET LEDGF/p75-dependent HIV-1 integration, biochemical. shares compounds with LEDGF integ inh; in the data active means inhibition above about 14%
# An asterisk follows results filed as active; / = no result shown.
SMILES,LEDGF integ inh,TDP2 absorb,NSD2 HMT inh,CASP6 VEID inh,UHRF1 MBD2 ctr,MBD2 inh,IN multimer act,TRFRET interf,LEDGF integ conf
COCC(=O)Nc1ccc2c(c1)OC[C@H](C)N(Cc1cccc(F)c1)C[C@H](C)[C@@H](OC)CN(C)C2=O,/,/,/,1,/,/,/,/,/
CCOC(=O)c1c2ccc(OCC(=O)NN)cc2n2ccccc12,23*,4,7,9,11,1,3,-14,6
CN1CCN(C(=O)C[C@@H]2CC[C@@H](NC(=O)Nc3ccccc3F)[C@@H](CO)O2)CC1,/,/,/,-3,/,/,/,/,/
C[C@H]1CN([C@@H](C)CO)C(=O)c2cc(-c3cccc(F)c3)cnc2O[C@H]1CN(C)Cc1cccnc1,/,/,/,2,/,/,/,/,/
COc1ccc(C#Cc2cnc3c(c2)C(=O)N([C@@H](C)CO)C[C@@H](C)[C@@H](CN(C)C(C)=O)O3)cc1,/,/,/,-1,/,/,/,/,/
COc1ccc(S(=O)(=O)N2CCOCC2)cc1C(=O)NCc1ccccc1CN1CCCC1,0,2,3,-7,-2,-4,/,/,/
O=C(Nc1nc(-c2ccc(Br)cc2)cs1)c1cccnc1,1,7,-1,-1,4,-5,/,/,/
CC(C)(C)c1ccc(O)c(N=Cc2cc3c(cc2[N+](=O)[O-])OCO3)c1,7,-6,1,1,-3,-2,/,/,/
Cc1ccc(/C=C/C(=O)Nc2cccc3cccnc23)o1,14*,0,-1,/,-1,-7,2,-8,1
CCCN1[C@H](C(=O)OC)[C@@H](CO)[C@@H]2Cn3c(ccc(C4=CCCC4)c3=O)[C@@H]21,/,/,/,2,/,/,/,/,/
C[C@H](CO)N1C[C@H](C)[C@H](CN(C)S(=O)(=O)c2cn(C)cn2)Oc2ccc(NC(=O)Nc3ccccc3)cc2C1=O,/,/,/,2,/,/,/,/,/
Cc1ccc(S(=O)(=O)Nc2ccc3c(c2)C(=O)N([C@@H](C)CO)C[C@H](C)[C@@H](CN(C)S(=O)(=O)c2ccc(C)cc2)OCCCC[C@@H](C)O3)cc1,/,/,/,-3,/,/,/,/,/
O=C1C(=NO)CCc2ccccc21,29*,20,77*,68*,-1,-7,3,-11,26*
O=C1C(=Cc2ccco2)C(=O)c2ccccc21,14*,-1,12,/,0,-2,-2,9,11
CCC(=O)Nc1nc2ccccc2n1Cc1ccc(Cl)cc1,15*,-4,-3,0,15,-1,0,2,11
O=c1cc(-c2ccc(O)c(O)c2)oc2c1ccc1ccccc12,51*,-6,6,11,-1,10,2,-8,68*
C[C@H](CO)N1C[C@H](C)[C@H](CN(C)Cc2ccc(C(=O)O)cc2)Oc2ccc(NC(=O)Cc3ccccc3)cc2CC1=O,/,/,/,1,/,/,/,/,/
CCOc1ccc(CC(=O)N/N=C/c2cccnc2)cc1OCC,70*,7,-2,-4,-4,-3,2,-10,0
COc1ccc(S(=O)(=O)N(C)C[C@H]2OCCCC[C@H](C)Oc3ccc(NS(C)(=O)=O)cc3C(=O)N([C@H](C)CO)C[C@@H]2C)cc1,/,/,/,-1,/,/,/,/,/
COc1ccc(Cl)cc1NS(=O)(=O)c1cn(C)nc1C,3,15,0,-1,-2,-4,/,/,/
C=CCN=c1scc(-c2ccco2)n1/N=C/c1ccc(O)c(O)c1O,43*,0,17,23,0,-5,7,-37,30*
O=C(Nc1nc(-c2ccco2)c(-c2ccco2)s1)C1CCC1,17*,7,-1,14,7,4,2,-9,21*
C[C@@H]1CN([C@H](C)CO)C(=O)c2cccc(NC(=O)Nc3ccc(C(F)(F)F)cc3)c2O[C@H]1CN(C)C(=O)Nc1ccc(C(F)(F)F)cc1,/,/,/,-3,/,/,/,/,/
COc1ccc(NC(=O)N2CC(=O)N3[C@@H](CO)[C@H](c4ccc(C5=CCCC5)cc4)[C@@H]3C2)cc1,/,/,/,-1,/,/,/,/,/
Cc1cc(=O)oc2cc(NC(=O)CC3(CC(=O)O)CCCC3)ccc12,21*,17,-2,1,-2,-7,-2,5,2
SMILES,LEDGF integ inh,TDP2 absorb,NSD2 HMT inh,CASP6 VEID inh,UHRF1 MBD2 ctr,MBD2 inh,IN multimer act,TRFRET interf,LEDGF integ conf
O=C(N/N=C/C=C/c1ccco1)/C(=C/c1ccccc1)NC(=O)c1ccccc1,18*,-19,15,3,-1,-1,8,-39,29*
C[C@@H]1CCCCO[C@@H](CN(C)CC2CCCCC2)[C@H](C)CN([C@@H](C)CO)C(=O)c2cc(NC(=O)c3ccncc3)ccc2O1,/,/,/,0,/,/,/,/,/
O=[N+]([O-])c1ccc(/C=[N+](\[O-])[C@@H]2CCCC[C@@H]2/[N+]([O-])=C/c2ccc([N+](=O)[O-])o2)o1,19*,5,12,27,-1,-3,-1,2,34*
C[C@H]1CN([C@@H](C)CO)C(=O)c2cc(NC(=O)CCCN(C)C)ccc2O[C@H]1CN(C)Cc1ccc(-c2ccccc2)cc1,/,/,/,1,/,/,/,/,/
Oc1cccc(/C=N/NC(=S)NCCN2CCOCC2)c1O,79*,13,3,5,30*,5,5,-26,-5
C[C@H](CO)N1C[C@H](C)[C@@H](CN(C)CC2CCCCC2)OCCCC[C@H](C)Oc2ccc(NC(=O)C3CCCCC3)cc2C1=O,/,/,/,1,/,/,/,/,/
COc1ccc(C(=O)Nc2ccccc2NC(=O)c2ccc(OC)c(OC)c2)cc1OC,/,/,0,/,/,/,/,/,/
Cc1ccc(N2C(=O)[C@@H]3[C@H](C2=O)C2c4ccccc4C=CN2[C@@H]3C(=O)c2ccco2)cc1 (stereo partly drawn),13*,14,5,/,-9,2,1,-5,25*
CCCN(CCC)C(=S)NC(=O)c1ccc(-c2ccccc2)cc1,26*,-2,-3,/,0,2,1,-7,35*
O=c1[nH]c(C2CCN(S(=O)(=O)c3ccc4c(c3)OCCO4)CC2)nc2c1nnn2Cc1cccc(F)c1,-1,-1,-3,3,1,4,/,/,/
O=C(Nc1cccs1)Nc1ccccc1Cl,15*,-7,2,/,-2,0,4,-20,6
O=C(C1CCOCC1)N1CC2(C1)[C@@H](c1ccccc1)[C@@H](CO)N2CCC(F)(F)F,/,/,/,-2,/,/,/,/,/
COc1ccc(NC(=S)N(CCCN2CCCCC2)Cc2cccs2)cc1,87*,-1,2,/,-4,0,0,-2,-6
